# Measurements: PubChem BioAssay
# Records with an inconclusive call do not appear. Activity calls are given as the source filed them.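 How the source made its calls, unless noted: active means viability increase at or above a cutoff of the median across tested compounds plus 3 SD (cut at about 8.5% in these data, passing the limit was not always enough); inconclusive means some gains above the cutoff, reason not given; inactive means the rest.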
# Legend:
# [1] = OD615 S. cerevisiae growth inhibition, permissive medium, pilot counter-assay, permissive growth control for S. cerevisiae lifespan shortening project (AID 705;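 active means growth inhibition above 25% in both replicates, a cutoff set 3 SD above the mean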); conditions: OD615, 24 h, at 10 µM, active compounds read high
# In short: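 Timing: 24 h exposure, 30 °C / Material: Saccharomyces cerevisiae strain carrying genetically modified DeaD replicative-lifespan system / Signal: OD at 615 nm / Compound: 10 µM single dose, 0.25% DMSO / Medium: SC raffinose/galactose permissive medium / Evaluation: reduction in yeast growth (OD615)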
# [2] = Restrictive medium S. cerevisiae growth inhibition, OD615, pilot screen of yeast lifespan reduction project, restrictive growth control (AID 706;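 active means growth inhibition above a set limit, 3 SD over mean compound inhibition, in both replicates, cut at about 43% in these data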;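 further: modified DeaD lifespan yeast strain shifted to restrictive glucose medium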); conditions: OD615, 48 h, at 10 µM, active compounds read high
# In short: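 System: Engineered S. cerevisiae DeaD strain | Detection: OD615 | Buffer or medium: CSMM-D glucose medium | Doses: 10 µM compound, 0.25% DMSO | Timing: 4 h pre-growth plus 48 h compound exposure, 30 °C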
# [3] = viability gain of MRP-1-high H69AR cells under doxorubicin, pilot screen, MRP-1 activator project, CellTiter-Glo, duplicate (AID 807); conditions: H69AR viability with doxorubicin, CellTiter-Glo luminescence; at 10 µM; active compounds read high;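 further: compound pretreatment 18-22 h then 72 h combined with doxorubicin; 0% = doxorubicin alone and 100% = vehicle without doxorubicin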
# [4] = growth suppression of beta-catenin knockout HCT116, pilot screen, human colon tumor cells (AID 823;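 active means cell viability at or below a set limit in both duplicate runs, the limit being the all-compound median minus 4 SD, cut at about 23% in these data, passing the limit was not always enough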;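 further: 0% = wells killed by 20 µM Hyamine and 100% = untreated DMSO cell wells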); conditions: CellTiter-Glo, 60 h, at 10 µM, active compounds read low
# [5] = growth suppression of PTEN-deleted HCT116, pilot screen, cell-based, HCT116 clonal line, CellTiter-Glo (AID 824;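 active means viability at or below 27.92% in each of two runs, the all-compound median minus 4 SD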;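 further: 0% = 20 µM Hyamine control and 100% = vehicle cell control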); conditions: 60 h, at 10 µM, active compounds read low
# [6] = inhibitors of the yeast RAM network, pilot screen, dse1pr::URA3 reporter, 5-FOA selection (AID 869;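 active means inhibition over a set limit, the all-compound mean plus 3 SD, in both replicate runs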;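 further: 0% = DMSO wells with no growth and 100% = 10 µM 1-NA-PP1 with full growth; RAM network block rescues cells from 5-FOA so hits raise OD615 growth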); conditions: S. cerevisiae dse1pr::URA3 5-FOA growth, OD615, 2 d; at 10 µM; active compounds read high; strain carries analog-sensitive mutant Cbk1 kinase
# [7] = RAM signaling pathway blockade in yeast – S. cerevisiae, Pdr1DBD-CYC8 efflux-inhibited sensitized strain, primary screen (AID 1298;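 active means RAM network inhibition above 8.4% in each of two replicates, 3 SD over the compound average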;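 further: 0% = DMSO untreated cells without growth and 100% = 10 µM 1-NA-PP1 full growth; higher means more yeast growth rescued from 5-FOA killing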); conditions: S. cerevisiae cbk1-as DSE1-URA3 strain, 5-FOA growth OD615, 2 d; at 50 µM; active compounds read high
Structure (SMILES),growth inhibition [1],growth inhibition [2],viability increase [3],viability [4],viability [5],inhibition [6],RAM network inhibition [7]
CCCc1cc(=O)oc2cc(OCC(=O)N(C)C)c(Cl)cc12,-3.68% (inactive),6.56% (inactive),-0.5% (inactive),99.6% (inactive),93.9% (inactive),1.73% (inactive),-1.29% (inactive)
COc1ccccc1CNC(=O)C1CCN(S(=O)(=O)c2cccc3cccnc23)CC1,5.11% (inactive),0.02% (inactive),-1.41% (inactive),108% (inactive),97.2% (inactive),-0.9% (inactive),-0.93% (inactive)
CCc1nnc(SCc2ccc(OC)c(Br)c2)n1N,6.13% (inactive),-2.06% (inactive),-0.5% (inactive),104% (inactive),98.9% (inactive),0.21% (inactive),2.41% (inactive)
O=C(Cn1c(=O)oc2cc(S(=O)(=O)N3CCc4ccccc43)ccc21)N1CCCCC1,-2.98% (inactive),-7.46% (inactive),-2.88% (inactive),98.1% (inactive),80.5% (inactive),-0.125% (inactive),2.79% (inactive)
CCOC(=O)N1CCN(CC(=O)c2ccc3c(c2)CCN3C(C)=O)CC1,0.355% (inactive),-1.94% (inactive),-1.31% (inactive),100% (inactive),96.6% (inactive),2.14% (inactive),6.23% (inactive)
Cc1cc(C)n(Cc2ccccc2F)c(=O)c1C#N,-7.71% (inactive),-16.5% (inactive),-1.4% (inactive),105% (inactive),96.9% (inactive),0.375% (inactive),4.95% (inactive)
CCCOCCOC(=O)C1=C(C)NC(=O)NC1c1cc(Cl)c(O)c(OC)c1 (stereo unspecified),-3.46% (inactive),-0.16% (inactive),-0.57% (inactive),102% (inactive),94.6% (inactive),0.265% (inactive),-1.04% (inactive)
CCn1c(C2CC(=O)N(Cc3ccccc3)C2)nc2ccccc21 (stereo unspecified),7.85% (inactive),7.52% (inactive),-2.06% (inactive),102% (inactive),91.3% (inactive),-0.3% (inactive),4.25% (inactive)
COc1ccc(OCC(=O)Nc2cccc(C(C)=O)c2)cc1,0.595% (inactive),15.9% (inactive),-0.88% (inactive),93.9% (inactive),94.6% (inactive),0.74% (inactive),2.7% (inactive)
COc1cccc(-c2nc(C(N)=O)c3[nH]c(=O)n(-c4ccccc4)c3n2)c1OC,-8.87% (inactive),-8.02% (inactive),-4.58% (inactive),99.4% (inactive),95.9% (inactive),3.04% (inactive),-0.2% (inactive)
O=S(=O)(NCCCN1CCN(c2ccccc2F)CC1)c1cccc2cccnc12,-1.96% (inactive),6.3% (inactive),-2.92% (inactive),77.9% (inactive),77.4% (inactive),0.97% (inactive),5.43% (inactive)
COc1cccc(NC=C2C(=O)OC3(CCCCC3)OC2=O)c1,-8.74% (inactive),5.97% (inactive),-1.85% (inactive),95.1% (inactive),104% (inactive),2.04% (inactive),5.16% (inactive)
Cc1nc(C)c(C(=O)Nc2ccccc2)s1,-0.755% (inactive),-6.96% (inactive),-0.17% (inactive),98.4% (inactive),88.3% (inactive),0.68% (inactive),3.02% (inactive)
COC(=O)c1cc(Nc2cc(C)nc3ncnn23)cc(C(=O)OC)c1,7.62% (inactive),11% (inactive),-3.2% (inactive),108% (inactive),97.1% (inactive),1.31% (inactive),1.36% (inactive)
COc1ccc(C(C)(C)C)cc1NC(=O)COC(=O)c1cnc(C)cn1,-4.5% (inactive),-5.05% (inactive),-2.09% (inactive),97.3% (inactive),94.3% (inactive),0.395% (inactive),4.9% (inactive)
Cc1nc(SCC(=O)NCc2ccco2)c2oc3ccccc3c2n1,-0.535% (inactive),1.3% (inactive),-2.69% (inactive),95.2% (inactive),94% (inactive),0.86% (inactive),2.53% (inactive)
O=C(NCCn1ccc2ccccc21)c1ccc2c(c1)OCO2,-2.72% (inactive),-4.68% (inactive),0.1% (inactive),101% (inactive),94.4% (inactive),0.58% (inactive),6.97% (inactive)
COc1cc(NC(=O)c2cc3c(=O)n(C)c4ccccc4c3n2C)cc(OC)c1OC,1.8% (inactive),7.94% (inactive),-3.3% (inactive),106% (inactive),95.7% (inactive),3.3% (inactive),5.77% (inactive)
CCCCS(=O)(=O)/C=C\C=C/S(=O)(=O)CCCC,14.9% (inactive),60% (active),-7.95% (inactive),1.4% (active),1.36% (active),-0.535% (inactive),-3.06% (inactive)
COc1ccc2c(Cl)c(-c3nnc(SCC(N)=O)n3C)sc2c1,-2.31% (inactive),11.7% (inactive),-2.99% (inactive),106% (inactive),94% (inactive),1.43% (inactive),0.69% (inactive)
C=CCN1C(=Nc2ccccc2)SC/C1=C\C(=O)OC,-14.6% (inactive),-4.42% (inactive),-2.34% (inactive),89% (inactive),89.8% (inactive),0.81% (inactive),6.77% (inactive)
CCCCCOC(=O)Cn1c(=O)oc2ccccc21,-7.12% (inactive),4.42% (inactive),-1.13% (inactive),90.3% (inactive),97.8% (inactive),0.385% (inactive),4.28% (inactive)
Cc1ccc(S(=O)(=O)Cc2ccc(C(=O)N3CCCCCC3)o2)cc1,-10.6% (inactive),-22.4% (inactive),-1.93% (inactive),98.8% (inactive),96.2% (inactive),1.73% (inactive),8.33% (inactive)
Cn1c(=O)oc2cc(S(=O)(=O)Nc3ccc(Cl)cc3F)ccc21,-9.48% (inactive),-19.3% (inactive),2.12% (inactive),105% (inactive),92.7% (inactive),0.53% (inactive),9.07% (inactive)

Structure (SMILES),growth inhibition [1],growth inhibition [2],viability increase [3],viability [4],viability [5],inhibition [6],RAM network inhibition [7]
CCOc1ccc(-n2c(Cc3cc(=O)[nH]c(=O)[nH]3)nnc2SCC(=O)OC)cc1,-2.32% (inactive),3.42% (inactive),1.38% (inactive),104% (inactive),97.3% (inactive),2.62% (inactive),0.78% (inactive)
Cc1cccc(-c2nc(CS(=O)CC(=O)N3CCc4ccccc4C3)c(C)o2)c1 (stereo unspecified),0.13% (inactive),20.1% (inactive),-4.54% (inactive),84.8% (inactive),88.8% (inactive),0.385% (inactive),3.23% (inactive)
CN=C(NC)SC1CC(=O)N(c2ccccc2)C1=O (stereo unspecified),-8.98% (inactive),-4.91% (inactive),1.47% (inactive),109% (inactive),101% (inactive),0.305% (inactive),1.02% (inactive)
CCn1cc(C(=O)NC2CCCCCC2)c(=O)c2cc(S(=O)(=O)N3CCCCC3)ccc21,-3.87% (inactive),-20.1% (inactive),-8.11% (inactive),72.2% (inactive),69.8% (inactive),0.625% (inactive),2.45% (inactive)
c1cncc(-c2nc3ccccn3c2Nc2ccc3c(c2)OCCO3)c1,-1.86% (inactive),9.11% (inactive),-2.32% (inactive),99.6% (inactive),94.4% (inactive),1.04% (inactive),4.54% (inactive)
CC1=C(C)C(=O)N(CCC(=O)O)C1=O,-12.6% (inactive),-20.3% (inactive),-1.09% (inactive),95.3% (inactive),93.8% (inactive),1.52% (inactive),3.32% (inactive)
O=C(NCc1ccco1)C1CCN(S(=O)(=O)c2cccc3cccnc23)CC1,5.31% (inactive),5.93% (inactive),-2.72% (inactive),99.4% (inactive),93.8% (inactive),2.12% (inactive),2.63% (inactive)
Cc1nc2c3ccccc3n(CC#N)c(=O)n2n1,-11.8% (inactive),-5.63% (inactive),-3.78% (inactive),99.9% (inactive),95.8% (inactive),2.66% (inactive),0.21% (inactive)
CCOC(=O)C1=C(C)NC(=O)NC1c1ccc(N(CC)CC)cc1 (stereo unspecified),-11.1% (inactive),-3.54% (inactive),-1.3% (inactive),97.5% (inactive),99.3% (inactive),1.44% (inactive),1.67% (inactive)
COC(=O)c1ccc(N2CCOCC2)c(NC(=O)Nc2cccc(OC)c2)c1,-14.5% (inactive),-8.03% (inactive),-5.3% (inactive),84.4% (inactive),77.1% (inactive),1.09% (inactive),5.95% (inactive)
O=C(Cn1nnc(-c2ccccc2F)n1)NCCc1ccccc1,-13.3% (inactive),-7.54% (inactive),-0.89% (inactive),97.4% (inactive),94% (inactive),1.33% (inactive),0.36% (inactive)
CCOc1ccc(C2C(C#N)=C(N)SC(N)=C2C#N)cc1OCC,12.6% (inactive),-4.33% (inactive),-0.77% (inactive),103% (inactive),91.5% (inactive),0.96% (inactive),7.43% (inactive)
COC(=O)c1ccc(OCC(O)CN(CC(C)C)CC(C)C)cc1 (stereo unspecified),-3.55% (inactive),-4.33% (inactive),-1.4% (inactive),76.1% (inactive),86.4% (inactive),1.47% (inactive),2.82% (inactive)
COc1ccc(CCNC(=O)c2c(O)c3c([nH]c2=O)CCCC3)cc1,-0.92% (inactive),-15.2% (inactive),-0.72% (inactive),97.1% (inactive),90% (inactive),1.77% (inactive),4.09% (inactive)
Cc1cc(C(=O)NC2CCCC2)on1,-11.8% (inactive),-21.1% (inactive),0.32% (inactive),107% (inactive),102% (inactive),1.71% (inactive),1.5% (inactive)
O=C(O)C1CC=CCC1C(=O)Nc1cccc(Cl)c1Cl (stereo unspecified),-8.95% (inactive),-11.1% (inactive),-1.82% (inactive),99.6% (inactive),101% (inactive),3.07% (inactive),0.21% (inactive)
Cc1nnc(-c2ccccc2)c[n+]1[O-],-6.06% (inactive),-14.7% (inactive),-2.16% (inactive),101% (inactive),95.2% (inactive),0.98% (inactive),0.63% (inactive)
Cc1c2cnn(-c3ccccc3)c(=O)c2c(C)n1CCCC(=O)N1CCN(C)CC1,-6.96% (inactive),-7.72% (inactive),-1.33% (inactive),104% (inactive),96.2% (inactive),1.86% (inactive),3.19% (inactive)
CC(C)(C)c1ccc(-c2cc(N)n[nH]2)cc1,2.28% (inactive),13.2% (inactive),-2.81% (inactive),95.5% (inactive),90.1% (inactive),2.32% (inactive),2.2% (inactive)
CC(=O)Nc1nc2ccccc2n1CCN(C)C,-5.31% (inactive),-3.15% (inactive),-0.15% (inactive),99.3% (inactive),103% (inactive),2.95% (inactive),7.04% (inactive)
COC(=O)CC1Oc2ccc(C)cc2NC1=O (stereo unspecified),-4.56% (inactive),-1.75% (inactive),2.26% (inactive),101% (inactive),101% (inactive),0.27% (inactive),2.35% (inactive)
COC(=O)c1cc(OC)c(OC)cc1-n1cnc2cc(OC)c(OC)cc2c1=O,-8.81% (inactive),-0.615% (inactive),-0.58% (inactive),97.4% (inactive),105% (inactive),0.665% (inactive),0.92% (inactive)
O=C(Cn1cc2c(n1)CCCC2)N1CCCc2ccccc21,1.09% (inactive),4.04% (inactive),-1.6% (inactive),98.6% (inactive),100% (inactive),0.85% (inactive),1.48% (inactive)
CCCCCn1c(SC(C)C(C)=O)nc2c1c(=O)[nH]c(=O)n2C (stereo unspecified),-25.6% (inactive),-33.8% (inactive),-0.88% (inactive),94.4% (inactive),88% (inactive),2.36% (inactive),2.16% (inactive)
